These results are taken from ChEMBL document CHEMBL1154352, “Toll-like receptor 7 selective synthetic oligoribonucleotide agonists: synthesis and structure-activity relationship studies” (J Med Chem, 2009).

In assay [1] the target is T1, Toll-like receptor 7 (Homo sapiens) (UniProt Q9NYK1).
T1 sequence (whole entry): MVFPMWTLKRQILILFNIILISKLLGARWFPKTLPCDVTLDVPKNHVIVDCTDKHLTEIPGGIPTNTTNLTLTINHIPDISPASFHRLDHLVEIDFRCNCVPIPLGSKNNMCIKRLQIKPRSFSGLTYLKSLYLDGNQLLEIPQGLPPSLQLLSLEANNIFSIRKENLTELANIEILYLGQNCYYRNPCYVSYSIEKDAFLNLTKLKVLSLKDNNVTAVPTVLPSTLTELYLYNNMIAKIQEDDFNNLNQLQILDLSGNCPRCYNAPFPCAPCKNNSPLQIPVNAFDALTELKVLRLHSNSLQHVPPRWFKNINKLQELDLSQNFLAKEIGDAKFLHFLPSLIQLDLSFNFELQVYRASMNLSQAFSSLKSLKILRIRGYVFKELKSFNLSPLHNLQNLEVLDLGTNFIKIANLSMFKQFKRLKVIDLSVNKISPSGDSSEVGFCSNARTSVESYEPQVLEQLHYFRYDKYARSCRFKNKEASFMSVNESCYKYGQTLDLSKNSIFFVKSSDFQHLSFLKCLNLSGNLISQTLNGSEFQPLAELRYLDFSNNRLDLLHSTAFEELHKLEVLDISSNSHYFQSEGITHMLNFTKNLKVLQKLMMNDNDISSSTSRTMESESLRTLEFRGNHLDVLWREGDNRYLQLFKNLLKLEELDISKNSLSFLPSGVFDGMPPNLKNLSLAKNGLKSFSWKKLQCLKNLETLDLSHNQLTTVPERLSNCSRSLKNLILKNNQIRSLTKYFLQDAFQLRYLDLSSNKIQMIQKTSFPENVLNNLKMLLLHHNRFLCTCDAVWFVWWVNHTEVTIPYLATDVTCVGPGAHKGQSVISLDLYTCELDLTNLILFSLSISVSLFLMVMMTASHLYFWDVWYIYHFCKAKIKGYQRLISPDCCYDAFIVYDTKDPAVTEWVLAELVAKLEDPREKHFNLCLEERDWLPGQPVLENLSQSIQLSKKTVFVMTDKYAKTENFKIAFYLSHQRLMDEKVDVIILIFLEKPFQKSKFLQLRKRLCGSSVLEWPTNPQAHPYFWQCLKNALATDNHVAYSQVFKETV
The assay can be described thus: Activation of human TLR7 expressed in HEK293XL assessed as fold induction of NF-kappaB activity at 50 ug/ml after 18 hrs by reporter gene assay relative to control. A digest of the protocol:
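HEK293 cells stably expressing human TLR7 or TLR8, transiently transfected with SEAP reporter plasmid; medium replaced, SIMRA compounds added, 18 h incubation. Supernatant SEAP measured by QuantiBlue; expressed as fold increase in NF-κB activity over PBS control. Tabulated data at 50 μg/mL, representative of three independent experiments.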

Assay [2] deals with T2, Toll-like receptor 9 (Mus musculus) (UniProt Q9EQU3).
T2 sequence (whole entry): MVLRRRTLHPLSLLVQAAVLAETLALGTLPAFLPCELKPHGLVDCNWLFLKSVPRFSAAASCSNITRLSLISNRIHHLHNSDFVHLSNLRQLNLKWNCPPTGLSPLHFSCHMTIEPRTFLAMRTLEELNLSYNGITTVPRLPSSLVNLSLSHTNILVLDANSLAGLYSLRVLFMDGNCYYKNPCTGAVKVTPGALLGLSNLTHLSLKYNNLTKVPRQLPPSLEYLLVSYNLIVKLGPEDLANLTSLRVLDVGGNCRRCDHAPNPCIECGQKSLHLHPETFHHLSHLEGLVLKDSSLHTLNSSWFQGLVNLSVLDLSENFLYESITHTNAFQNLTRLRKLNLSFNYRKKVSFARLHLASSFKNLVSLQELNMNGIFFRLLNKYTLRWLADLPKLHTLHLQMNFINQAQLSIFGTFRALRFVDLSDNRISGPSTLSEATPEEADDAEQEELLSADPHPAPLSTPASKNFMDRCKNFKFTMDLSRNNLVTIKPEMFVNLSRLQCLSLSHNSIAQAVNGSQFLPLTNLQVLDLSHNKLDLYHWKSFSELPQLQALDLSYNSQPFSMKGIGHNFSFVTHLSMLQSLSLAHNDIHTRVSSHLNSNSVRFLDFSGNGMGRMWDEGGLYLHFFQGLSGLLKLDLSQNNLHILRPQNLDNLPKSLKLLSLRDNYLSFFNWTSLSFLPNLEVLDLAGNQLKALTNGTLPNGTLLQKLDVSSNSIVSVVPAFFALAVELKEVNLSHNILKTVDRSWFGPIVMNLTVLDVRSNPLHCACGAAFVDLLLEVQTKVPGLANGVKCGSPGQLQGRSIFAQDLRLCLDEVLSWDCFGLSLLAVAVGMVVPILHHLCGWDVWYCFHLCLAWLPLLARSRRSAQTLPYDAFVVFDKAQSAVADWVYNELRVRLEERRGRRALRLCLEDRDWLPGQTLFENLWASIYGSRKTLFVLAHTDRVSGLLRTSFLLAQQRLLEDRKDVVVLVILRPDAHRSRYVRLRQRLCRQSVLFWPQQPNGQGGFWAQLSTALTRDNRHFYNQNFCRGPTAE
The assay can be described thus: Activation of mouse TLR9 expressed in HEK293 assessed as induction of NF-kappaB activity reporter gene assay. Format: cell-based. On the technique in general: A reporter such as luciferase makes a cellular process visible.

Assay [3] deals with Splenocyte. The assay is described as follows: Immunomodulatory activity in C57BL/6 mouse splenocytes bearing TLR7 receptor assessed as IL6 release at 100 ug/ml after 24 hrs by ELISA. The assay is classed as functional, cell-based. A digest of the protocol: (§1)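 C57BL/6 splenocytes in RPMI 1640 with 10% FBS, penicillin/streptomycin, 2 mM L-glutamine, plated at 5 × 10^6 cells/mL; compounds in PBS added, 37 °C for 24 h. Supernatant IL-12 and IL-6 by ELISA; representative of three independent experiments.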
On the technique in general: In an ELISA, binding on a coated surface is turned into a signal by an enzyme label.

Assay [4] deals with Splenocyte. The assay can be described thus: Immunomodulatory activity in C57BL/6 mouse splenocytes bearing TLR7 receptor assessed as IL12 release at 100 ug/ml after 24 hrs by ELISA. The assay is classed as functional, cell-based. A digest of the protocol:
as §1

The subject of assay [5] is PBMC. The assay is described as follows: Immunomodulatory activity in human PBMC assessed as induction of IL12 at 100 ug/ml after 24 hrs. The assay is classed as functional, cell-based. The method, boiled down:
(§2)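 Human PBMCs plated at 5 × 10^6 cells/mL; compounds dissolved in PBS added at various concentrations, 37 °C for 24 h. Supernatant cytokines/chemokines quantified with human Luminex multiplex kit.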

Assay [6] relates to PBMC. The assay is described as follows: Immunomodulatory activity in human PBMC assessed as induction of TNFalpha at 100 ug/ml after 24 hrs. Format: functional, cell-based. The method, boiled down:
as §2

The source made the active and inactive calls. The calls are words filed in the database; no cut-off is given here.

`Nc1ccn([C@@H]2O[C@H](COP(=O)(S)O[C@H]3[C@@H](O)[C@H](n4cnc5c(N)ncnc54)O[C@@H]3COP(=O)(S)O[C@H]3[C@@H](O)[C@H](n4cnc5c(N)ncnc54)O[C@@H]3CO)[C@@H](OP(=O)(S)OC[C@H]3O[C@@H](n4ccc(=O)[nH]c4=O)[C@H](O)[C@@H]3OP(=O)(S)OC[C@H]3O[C@@H](n4ccc5c(=O)[nH]c(N)nc54)[C@H](O)[C@@H]3OP(=O)(S)OC[C@H]3O[C@@H](n4cnc5c(N)ncnc54)[C@H](O)[C@@H]3OP(=O)(S)OC[C@H]3O[C@@H](n4cnc5c(N)ncnc54)[C@H](O)[C@@H]3OP(=O)(S)OC[C@H]3O[C@@H](n4ccc5c(=O)[nH]c(N)nc54)[C@H](O)[C@@H]3OP(=O)(S)OC[C@H]3O[C@@H](n4ccc(N)nc4=O)[C@H](O)[C@@H]3OP(=O)(S)OC[C@H]3O[C@@H](n4ccc(=O)[nH]c4=O)[C@H](O)[C@@H]3OP(=O)(S)OC[C@H]3O[C@@H](n4ccc(=O)[nH]c4=O)[C@H](O)[C@@H]3OP(=O)(S)OCC(O)COP(=O)(S)O[C@H]3[C@@H](O)[C@H](n4ccc(=O)[nH]c4=O)O[C@@H]3COP(=O)(S)O[C@H]3[C@@H](O)[C@H](n4ccc(=O)[nH]c4=O)O[C@@H]3COP(=O)(S)O[C@H]3[C@@H](O)[C@H](n4ccc(N)nc4=O)O[C@@H]3COP(=O)(S)O[C@H]3[C@@H](O)[C@H](n4ccc5c(=O)[nH]c(N)nc54)O[C@@H]3COP(=O)(S)O[C@H]3[C@@H](O)[C@H](n4cnc5c(N)ncnc54)O[C@@H]3COP(=O)(S)O[C@H]3[C@@H](O)[C@H](n4cnc5c(N)ncnc54)O[C@@H]3COP(=O)(S)O[C@H]3[C@@H](O)[C@H](n4ccc5c(=O)[nH]c(N)nc54)O[C@@H]3COP(=O)(S)O[C@H]3[C@@H](O)[C@H](n4ccc(=O)[nH]c4=O)O[C@@H]3COP(=O)(S)O[C@H]3[C@@H](O)[C@H](n4ccc(N)nc4=O)O[C@@H]3COP(=O)(S)O[C@H]3[C@@H](O)[C@H](n4cnc5c(N)ncnc54)O[C@@H]3COP(=O)(S)O[C@H]3[C@@H](O)[C@H](n4cnc5c(N)ncnc54)O[C@@H]3CO)[C@H]2O)c(=O)n1` (stereo partly specified): the fold change (FC) in assay [1] turned out to be 29.5. Further, in assay [2], the outcome was inactive. Also, the outcome in assay [3] and in assay [4] was Active. For the same molecule, the Activity in assay [5] was found to be 260 pg/mL; in assay [6] it was 7.5 pg/mL.
